Measured values published in ChEMBL document CHEMBL1133584, “Potent and selective non-peptidic inhibitors of endothelin-converting enzyme-1 with sustained duration of action” (J Med Chem, 2000).

Columns and labels:
[1] = target: T1, Endothelin-converting enzyme 1 (Homo sapiens) (UniProt P42892); test: Inhibition of Endothelin-converting enzyme 1 activity at a concentration of 1 uM
T1 sequence (whole entry): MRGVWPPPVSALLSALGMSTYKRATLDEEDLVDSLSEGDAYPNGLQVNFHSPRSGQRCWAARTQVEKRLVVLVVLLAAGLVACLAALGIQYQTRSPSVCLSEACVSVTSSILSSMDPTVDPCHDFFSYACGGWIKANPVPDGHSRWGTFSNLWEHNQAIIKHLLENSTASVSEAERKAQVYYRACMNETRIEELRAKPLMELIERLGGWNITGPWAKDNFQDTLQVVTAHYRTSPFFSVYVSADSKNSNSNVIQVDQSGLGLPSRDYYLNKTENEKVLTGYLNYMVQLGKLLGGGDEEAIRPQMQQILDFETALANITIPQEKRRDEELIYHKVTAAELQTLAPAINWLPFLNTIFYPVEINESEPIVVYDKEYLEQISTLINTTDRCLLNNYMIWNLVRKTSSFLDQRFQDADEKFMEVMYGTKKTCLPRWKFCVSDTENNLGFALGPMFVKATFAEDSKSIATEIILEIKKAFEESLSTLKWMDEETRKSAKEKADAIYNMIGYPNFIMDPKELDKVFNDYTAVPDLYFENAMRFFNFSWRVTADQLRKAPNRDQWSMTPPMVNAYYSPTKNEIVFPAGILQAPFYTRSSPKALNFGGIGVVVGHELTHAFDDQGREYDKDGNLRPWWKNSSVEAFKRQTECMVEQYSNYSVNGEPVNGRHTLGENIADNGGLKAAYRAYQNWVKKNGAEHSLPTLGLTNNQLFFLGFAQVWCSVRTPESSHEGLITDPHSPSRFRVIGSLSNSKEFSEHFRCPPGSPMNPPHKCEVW
In short: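 Human recombinant ECE-1a came from CHO cell membranes. Activity was measured with test compound at 1 µM and expressed as percent inhibition.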

[2] = Selectivity ratio of IC50 NEP/IC50 ECE
In short: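 ECE selectivity was the ratio of IC50 against rat kidney cortex NEP 24.11 to IC50 against CHO-membrane human recombinant ECE-1a.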

[3] = target: T2, Neprilysin (Rattus norvegicus, UniProt P07861); test: In vitro inhibition of rat neutral endopeptidase
T2 sequence (P07861 whole entry): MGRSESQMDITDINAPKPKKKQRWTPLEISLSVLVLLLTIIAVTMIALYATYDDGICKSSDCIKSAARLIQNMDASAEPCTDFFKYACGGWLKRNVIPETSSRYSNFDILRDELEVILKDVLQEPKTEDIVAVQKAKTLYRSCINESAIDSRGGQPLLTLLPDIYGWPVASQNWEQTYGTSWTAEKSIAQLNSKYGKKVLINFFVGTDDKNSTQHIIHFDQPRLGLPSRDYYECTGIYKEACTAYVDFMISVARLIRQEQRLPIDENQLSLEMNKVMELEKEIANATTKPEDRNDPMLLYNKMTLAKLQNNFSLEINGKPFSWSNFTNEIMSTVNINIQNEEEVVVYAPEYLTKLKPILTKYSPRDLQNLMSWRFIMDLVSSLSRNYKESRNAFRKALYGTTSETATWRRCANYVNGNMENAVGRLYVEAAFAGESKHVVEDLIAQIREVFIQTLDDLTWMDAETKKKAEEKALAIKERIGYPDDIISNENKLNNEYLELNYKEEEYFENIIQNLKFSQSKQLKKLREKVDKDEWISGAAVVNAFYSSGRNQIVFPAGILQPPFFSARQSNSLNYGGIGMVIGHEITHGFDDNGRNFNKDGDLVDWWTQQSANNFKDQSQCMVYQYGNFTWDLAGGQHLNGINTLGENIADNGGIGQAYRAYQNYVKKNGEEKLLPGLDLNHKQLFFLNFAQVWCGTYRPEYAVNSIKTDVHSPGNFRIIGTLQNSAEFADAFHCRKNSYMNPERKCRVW

[4] = target: T3, Endothelin-converting enzyme 1 (Homo sapiens, UniProt P42892); test: In Vitro inhibition of recombinant human endothelin converting enzyme-1
T3 sequence (P42892 whole entry): T1 sequence (whole entry)
In short: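 Enzyme was human recombinant ECE-1a from membranes of CHO cells expressing it. The IC50 was determined by the assay method of earlier work.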

## O=C(O)[C@H](Cc1ccc2c(c1)oc1ccccc12)NCP(=O)(O)O
[1]
  inhibition: 92%
[2]
  Selectivity: 104
[3]
  IC50: 2300 nM
[4]
  IC50: 22 nM

## Cn1c2ccccc2c2ccc(CC(NCP(=O)(O)O)c3nnn[nH]3)cc21 (stereo not given)
[2]
  Selectivity: < 0.03
[3]
  IC50: 140 nM
[4]
  IC50: > 4000 nM

## O=C(O)[C@H](Cc1ccc2c(c1)oc1ccccc12)NC(=O)[C@H](Cc1ccc2c(c1)oc1ccccc12)NCP(=O)(O)O
[1]
  inhibition: 95%
[2]
  Selectivity: 0.42
[3]
  IC50: 2.7 nM
[4]
  IC50: 6.4 nM

## O=C1c2ccccc2-c2ccc(CC(NCP(=O)(O)O)c3nnn[nH]3)cc21 (stereo not given)
[2]
  Selectivity: 7.7
[3]
  IC50: 230 nM
[4]
  IC50: 30 nM

## O=P(O)(O)CNC(Cc1ccc2c(c1)oc1ccccc12)c1nnn[nH]1 (stereo not given)
[2]
  Selectivity: 19
[3]
  IC50: 114 nM
[4]
  IC50: 6 nM

## CC(C)CCCC(N[C@@H](Cc1ccc2c(c1)oc1ccccc12)C(=O)O)P(=O)(O)O (stereo not given in full)
[1]
  inhibition: 89%
[2]
  Selectivity: > 286
[3]
  IC50: > 16000 nM
[4]
  IC50: 65 nM

## COc1cc(CCC(N[C@@H](Cc2ccc3c(c2)oc2ccccc23)C(=O)O)P(=O)(O)O)cc(OC)c1OC (stereo not given in full)
[1]
  inhibition: 92%
[2]
  Selectivity: 818
[3]
  IC50: 18000 nM
[4]
  IC50: 22 nM

## O=P(O)(O)CNC(Cc1ccc2c(c1)Cc1ccccc1-2)c1nnn[nH]1 (stereo not given)
[2]
  Selectivity: 0.9
[3]
  IC50: 450 nM
[4]
  IC50: 520 nM

## CC(C)CC(NC(=O)[C@H](Cc1ccc2c(c1)oc1ccccc12)NCP(=O)(O)O)C(=O)O (stereo not given in full)
[1]
  inhibition: 92%
[2]
  Selectivity: 2.3
[3]
  IC50: 31 nM
[4]
  IC50: 13 nM

## O=C(O)C(Cc1ccccc1)NC(=O)[C@H](Cc1ccc2c(c1)oc1ccccc12)NCP(=O)(O)O (stereo not given in full)
[1]
  inhibition: 91%
[2]
  Selectivity: 0.5
[3]
  IC50: 12 nM
[4]
  IC50: 23 nM

## O=P(O)(O)C(CCc1cccc2ccccc12)N[C@@H](Cc1ccc2c(c1)oc1ccccc12)c1nnn[nH]1 (stereo in doubt; 43a')
[3]
  IC50: 210 nM
[4]
  IC50: 2.6 nM

## O=P(O)(O)C(CCc1cccc2ccccc12)N[C@@H](Cc1ccc2c(c1)oc1ccccc12)c1nnn[nH]1 (stereo in doubt; 43b')
[3]
  IC50: 13000 nM
[4]
  IC50: 440 nM
